Assay results from different studies.
Transmembrane protease serine 6: Transmembrane protease serine 6 (Homo sapiens, UniProt Q8IU80)
Palmitoyl-protein thioesterase 1: Palmitoyl-protein thioesterase 1 (Homo sapiens, UniProt P50897)
EGFR: Epidermal growth factor receptor (EGFR, Homo sapiens, UniProt P00533)

Structure (SMILES)	target	test	conditions	measurement	result
Cc1ccc2c(-c3cc4c(CN5CCN(Cc6ccccn6)CC5)cnc(C)c4o3)cc(=O)oc2c1	Epidermal growth factor receptor (EGFR, Homo sapiens, UniProt P00533, L858R/T790M)	enzyme activity, inhibitor, ADP detection	1 µM	inhibition	65 to 75%
N=C(N)NCCC[C@H](NC(=O)[C@H](Cc1ccc(I)cc1)NC(=O)[C@H](Cc1cscn1)NC(=O)CCc1ccccc1)C(=O)c1nc2ccccc2s1	Transmembrane protease serine 6	enzyme activity, inhibitor	0.1 µM	remaining activity	90%
COc1cc(C=O)ccc1O	Palmitoyl-protein thioesterase 1	enzyme activity, inhibitor	312 µM	inhibition	64%
N=C(N)NCCC[C@H](NC(=O)[C@H](Cc1ccc(-c2ccccc2)cc1)NC(=O)[C@H](Cc1cscn1)NC(=O)CCc1ccccc1)C(=O)c1nc2ccccc2s1	Transmembrane protease serine 6	enzyme activity, inhibitor	0.1 µM	remaining activity	35%
C=CC(=O)N1CCC(COCC(=O)N2CCN(c3nc(-c4cnc(N)nc4C(F)F)nc(N4CCOC[C@@H]4C)n3)CC2)CC1	Serine/threonine-protein kinase B-raf (BRAF, Homo sapiens, UniProt P15056, V600E)	binding, competition with immobilised ligand	1 µM	remaining binding	81%
CNc1ncc2c(/C=C/C(=O)N3CCC(OC)CC3)nn(Cc3cccc(C(F)(F)F)c3)c2n1	Serine/threonine-protein kinase B-raf (BRAF, Homo sapiens, UniProt P15056)	enzyme activity, inhibitor, radiometric	1 µM	remaining activity	79%
COc1cc(-c2cncc3c2CN(C)Cc2cc(N4CCNCC4)ccc2-3)cc(OC)c1OC	Wee1-like protein kinase (WEE1, Homo sapiens, UniProt P30291)	enzyme activity, inhibitor	1 µM	remaining activity	95%
CC(C)C[C@@H](C(=O)N[C@H](C(=O)OC1CCCC1)c1ccccc1)[C@H](O)C(=O)NO	Palmitoyl-protein thioesterase 1	enzyme activity, inhibitor	625 µM	inhibition	8.02%
N=C(N)NCCC[C@H](NC(=O)[C@H](Cc1ccc2ccccc2c1)NC(=O)[C@H](Cc1cscn1)NC(=O)CCc1ccccc1)C(=O)c1nc2ccccc2s1	Transmembrane protease serine 6	enzyme activity, inhibitor	0.1 µM	remaining activity	8%
Cc1ncc(CN2CCc3ccccc3C2)c2cc(C(=O)c3ccc4c(c3)OCCO4)oc12	EGFR	enzyme activity, inhibitor, ADP detection	1 µM	inhibition	90 to 100%
CCC[C@H](NC(=O)[C@H](Cc1cscn1)NC(=O)CCc1ccccc1)C(=O)N[C@@H](CCCNC(=N)N)C(=O)c1nc2ccccc2s1	Transmembrane protease serine 6	enzyme activity, inhibitor	0.1 µM	remaining activity	30%
C=C[C@H]1C[N@@]2CC[C@H]1C[C@H]2[C@H](O)c1ccnc2ccc(OC)cc12	Palmitoyl-protein thioesterase 1	enzyme activity, inhibitor	125 µM	inhibition	18.6%
N=C(N)NCCC[C@H](NC(=O)[C@H](CC12CC3CC(CC(C3)C1)C2)NC(=O)[C@H](Cc1cscn1)NC(=O)CCc1ccccc1)C(=O)c1nc2ccccc2s1	Transmembrane protease serine 6	enzyme activity, inhibitor	0.1 µM	remaining activity	95%
O=C1C=C2CC3(O)COc4cc(O)ccc4C3=C2C=C1O (stereo not drawn)	Palmitoyl-protein thioesterase 1	enzyme activity, inhibitor	625 µM	inhibition	29.3%
Cc1ccc2c(-c3cc4c(CNCc5ccco5)cnc(C)c4o3)cc(=O)oc2c1C	EGFR	enzyme activity, inhibitor, ADP detection	1 µM	inhibition	0 to 40%
NCCCCCC(=O)O	Palmitoyl-protein thioesterase 1	enzyme activity, inhibitor	312 µM	inhibition	17.1%
N=C(N)NCCC[C@H](NC(=O)[C@H](CCC1CCCCC1)NC(=O)[C@H](Cc1cscn1)NC(=O)CCc1ccccc1)C(=O)c1nc2ccccc2s1	Transmembrane protease serine 6	enzyme activity, inhibitor	0.1 µM	remaining activity	5%
c1coc(CNc2ncnc3[nH]cnc23)c1	Palmitoyl-protein thioesterase 1	enzyme activity, inhibitor	125 µM	inhibition	8.93%
Cc1cc([C@@H](C)Nc2ccccc2C(=O)O)c2nc(N3CCC(F)(F)CC3)c(C#N)c(=O)n2c1	Epidermal growth factor receptor (EGFR, Homo sapiens, UniProt P00533, L858R)	binding, competition with immobilised ligand	10 µM	remaining binding	100%
CCCCC/C=C\C/C=C\CCCCCCCC(=O)O	Palmitoyl-protein thioesterase 1	enzyme activity, inhibitor	156 µM	inhibition	40.4%
CC1([C@H](NC(=O)[C@H](Cc2cscn2)NC(=O)CCc2ccccc2)C(=O)N[C@@H](CCCNC(=N)N)C(=O)c2nc3ccccc3s2)CC1	Transmembrane protease serine 6	enzyme activity, inhibitor	0.1 µM	remaining activity	36%
